Results reported in ChEMBL document CHEMBL3804819, “2-(Quinolin-4-yloxy)acetamides Are Active against Drug-Susceptible and Drug-Resistant Mycobacterium tuberculosis Strains” (ACS Med Chem Lett, 2016).
In brackets after ≈: the same amount, converted by molar mass. Activity calls are given as the source filed them. The rule behind the calls is not given here.

Columns and labels:
Acinetobacter baumannii = test: Antibacterial activity against Acinetobacter baumannii ATCC BAA 747 at 20 uM; type: functional, organism-based
[1] = tested on: Mycobacterium tuberculosis; test: Antibacterial activity against Mycobacterium tuberculosis H37Rv infected in mouse RAW 264.7 cells assessed reduction in bacterial count per well at 5 uM after 3 days (reference value: 2.5 +/- 0.15 log10CFU); type: functional
Vero = test: Cytotoxicity against African green monkey Vero cells assessed as reduction in cell viability at 20 uM after 72 hrs by MTT assay; type: cell-based; conditions: chlorocebus sabaeus
Staphylococcus aureus = test: Antibacterial activity against Staphylococcus aureus ATCC 25923 at 20 uM; type: functional, organism-based
Escherichia coli = test: Antibacterial activity against Escherichia coli ATCC 25922 at 20 uM; type: functional, organism-based
[2] = tested on: Mycobacterium tuberculosis; test: Antibacterial activity against Mycobacterium tuberculosis H37Rv ATCC 25618 assessed as reduction in bacterial growth after 6 days by resazurin assay; type: functional; conditions: H37Rv ATCC 25618, 144 h
Pseudomonas aeruginosa = test: Antibacterial activity against Pseudomonas aeruginosa ATCC 27853 at 20 uM; type: functional, organism-based
[3] = tested on: Mycobacterium tuberculosis; test: Antibacterial activity against Mycobacterium tuberculosis H37Rv assessed as reduction in bacterial growth after 7 days by resazurin assay; type: functional; conditions: for MIC: 168 h
HaCaT = test: Cytotoxicity against human HaCaT cells assessed as reduction in cell viability at 20 uM after 72 hrs by MTT assay; type: cell-based
RAW264.7 = test: Cytotoxicity against mouse RAW264.7 cells assessed as decrease in cell viability at 5 uM after 72 hrs by MTT assay; type: cell-based; conditions: raw264.7, 72 h
Danio rerio [4] = species: Danio rerio; test: Toxicity in zebrafish embryo assessed as reduction in heart rate at 20 uM measured at 72 hrs post fertilization by stereo microscopic analysis; type: organism-based; conditions: in vivo
Liver = test: Metabolic stability in human liver S9 fraction at 2 uM measured up to 30 mins by HPLC/MS/MS analysis; type: ADME, subcellular; conditions: s9, 0.5 h
[5] = Thermodynamic solubility of the compound at pH 1.5 after 24 hrs by HPLC analysis; type: physicochemical; conditions: buffer, read-out: Therm_solubility
Danio rerio [6] = species: Danio rerio; test: Toxicity in zebrafish embryo assessed as reduction in heart rate at 5 uM measured at 72 hrs post fertilization by stereo microscopic analysis; type: organism-based; conditions: in vivo
[7] = Inhibition CYP450 in human liver microsomes by HPLC/MS/MS analysis in presence of NADPH; type: ADME
Danio rerio [8] = species: Danio rerio; test: Toxicity in zebrafish embryo assessed as reduction in heart rate at 1 uM measured at 72 hrs post fertilization by stereo microscopic analysis; type: organism-based; conditions: in vivo
[9] = Thermodynamic solubility of the compound at pH 7.4 after 24 hrs by HPLC analysis; type: physicochemical; conditions: buffer, read-out: Therm_solubility
[10] = Selectivity index, ratio of cytotoxic activity for human HaCaT cells to MIC for Mycobacterium tuberculosis H37Rv; type: toxicity, cell-based; conditions: read-out: Selectivity Index
[11] = tested on: Mycobacterium tuberculosis; test: Potency index, ratio of isoniazid MIC to compound MIC for Mycobacterium tuberculosis H37Rv; type: functional
[12] = Selectivity index, ratio of cytotoxic activity for African green monkey Vero cells to MIC for Mycobacterium tuberculosis H37Rv; type: toxicity, cell-based; conditions: read-out: Selectivity Index
Danio rerio [13] = species: Danio rerio; test: Toxicity in zebrafish embryo assessed as reduction in embryo viability at 20 uM measured at 72 hrs post fertilization; type: organism-based; conditions: in vivo
Outline: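 Zebrafish embryos exposed to 20 μM for 72 h; embryo survival scored.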

[14] = Selectivity index, ratio of cardiac toxicity for zebrafish embryo to MIC for Mycobacterium tuberculosis H37Rv; conditions: read-out: Selectivity Index

| Compound | Activity (Acinetobacter baumannii) | Activity [1] [log10CFU] | Activity (Vero) | Activity (Staphylococcus aureus) | Activity (Escherichia coli) | Activity (Pseudomonas aeruginosa) | MIC [3] [µM] | Activity (HaCaT) | Activity (RAW264.7) | also measured |
| --- | --- | --- | --- | --- | --- | --- | --- | --- | --- | --- |
| COc1ccc2nc(C)cc(OCC(=O)Nc3ccccc3OC)c2c1 | inactive | 1.61 | Non-toxic | inactive | inactive | inactive | 0.44 (≈ 0.155 µg/mL) | Non-toxic | Non-toxic | MIC [2]: 0.7 µM (≈ 0.247 µg/mL) |
| COc1ccc2nc(C)cc(OCC(=O)Nc3ccc4c(c3)OCO4)c2c1 | inactive | 1.77 | Non-toxic | inactive | inactive | inactive | 0.42 (≈ 0.154 µg/mL) | Non-toxic | Non-toxic | – |
| COc1ccc2nc(C)cc(OCC(=O)NCc3ccccc3)c2c1 | inactive | 1.71 | Non-toxic | inactive | inactive | inactive | 1.85 (≈ 0.622 µg/mL) | Non-toxic | Non-toxic | – |
| COc1ccc2nc(C)cc(OCC(=O)Nc3cccc(C(F)(F)F)c3)c2c1 | – | – | – | – | – | – | 6.39 (≈ 2.49 µg/mL) | – | – | – |
| COc1ccc2nc(C)cc(OCC(=O)Nc3ccc(Br)cc3)c2c1 | inactive | 1.87 | Non-toxic | inactive | inactive | inactive | 0.1 (≈ 0.0401 µg/mL) | Non-toxic | Non-toxic | Activity (Danio rerio [4]): Toxic; Stability (Liver): Stable; solubility thermodynamic at 24 h [5]: 30 µM (≈ 12 µg/mL); Activity (Danio rerio [6]): Non-toxic; IC50 [7]: < 10 µM; Activity (Danio rerio [8]): Non-toxic; solubility thermodynamic at 24 h [9]: < 4.4 µM |
| NNC(=O)c1ccncc1 [ISONIAZID] | – | – | – | – | – | – | 1.46 (≈ 0.2 µg/mL) | – | – | – |
| COc1ccc2nc(C)cc(OCC(=O)Nc3ccccc3[N+](=O)[O-])c2c1 | – | – | – | – | – | – | 6.79 (≈ 2.49 µg/mL) | – | – | – |
| CO[C@H]1/C=C/O[C@@]2(C)Oc3c(C)c(O)c4c(O)c(c(/C=N/N5CCN(C)CC5)c(O)c4c3C2=O)NC(=O)/C(C)=C\C=C\[C@H](C)[C@H](O)[C@@H](C)[C@@H](O)[C@@H](C)[C@H](OC(C)=O)[C@@H]1C [RIFAMPIN] | – | 1.58 | – | – | – | – | – | – | – | – |
| COc1ccc2nc(C)cc(OCC(=O)Nc3ccc4ccccc4c3)c2c1 | inactive | 1.93 | Toxic | inactive | inactive | inactive | 0.05 (≈ 0.0186 µg/mL) | Toxic | Non-toxic | Selectivity ratio [10]: > 100; Ratio [11]: 30; Activity (Danio rerio [4]): Toxic; Selectivity ratio [12]: > 100; Stability (Liver): Unstable; Activity (Danio rerio [13]): Toxic; Selectivity ratio [14]: > 100; solubility thermodynamic at 24 h [5]: 30 µM (≈ 11.2 µg/mL); Activity (Danio rerio [6]): Non-toxic; IC50 [7]: < 10 µM; Activity (Danio rerio [8]): Non-toxic; solubility thermodynamic at 24 h [9]: < 4.4 µM |
| COc1ccc(NC(=O)COc2cc(C)nc3ccc(OC)cc23)c(OC)c1 | inactive | 1.61 | Non-toxic | inactive | inactive | inactive | 0.15 (≈ 0.0574 µg/mL) | Non-toxic | Non-toxic | Activity (Danio rerio [4]): Toxic; Stability (Liver): Stable; solubility thermodynamic at 24 h [5]: 30 µM (≈ 11.5 µg/mL); Activity (Danio rerio [6]): Non-toxic; IC50 [7]: < 10 µM; Activity (Danio rerio [8]): Non-toxic; solubility thermodynamic at 24 h [9]: < 4.4 µM |
| COc1ccc2nc(C)cc(OCC(=O)Nc3ccccc3C)c2c1 | inactive | 2.09 | Non-toxic | inactive | inactive | inactive | 0.46 (≈ 0.155 µg/mL) | Non-toxic | Non-toxic | – |
| COc1ccc2nc(C)cc(O)c2c1 | – | – | – | – | – | – | – | – | – | Activity [3]: inactive |
| COc1ccc2nc(C)cc(OCC(=O)Nc3cccc(Cl)c3)c2c1 | inactive | 2.12 | Non-toxic | inactive | inactive | inactive | 0.44 (≈ 0.157 µg/mL) | Non-toxic | Non-toxic | – |
| COc1ccc2nc(C)cc(OCC(=O)Nc3ccc(C(F)(F)F)cc3)c2c1 | inactive | 1.89 | Non-toxic | inactive | inactive | inactive | 0.8 (≈ 0.312 µg/mL) | Non-toxic | Non-toxic | – |
| CCc1cccc(C)c1NC(=O)COc1cc(C)nc2ccc(OC)cc12 | – | – | – | – | – | – | > 27 | – | – | – |
| COc1cccc(NC(=O)COc2cc(C)nc3ccc(OC)cc23)c1 | inactive | – | Non-toxic | inactive | inactive | inactive | 0.88 (≈ 0.31 µg/mL) | Non-toxic | – | – |
| COc1ccc2nc(C)cc(OCC(=O)Nc3cccc4ccccc34)c2c1 | – | – | – | – | – | – | 0.21 (≈ 0.0782 µg/mL) | – | – | – |
| COc1ccc2nc(C)cc(OCC(=O)Nc3ccc(N)cc3)c2c1 | – | – | – | – | – | – | 7.39 (≈ 2.49 µg/mL) | – | – | – |
| COc1ccc2nc(C)cc(OCC(=O)Nc3ccccc3)c2c1 | inactive | – | Non-toxic | inactive | inactive | inactive | 0.48 (≈ 0.155 µg/mL) | Non-toxic | – | – |
| COc1ccccc1NC(=O)COc1cc(C)nc2ccccc12 | – | – | – | – | – | – | > 29 | – | – | – |
| COc1ccc2nc(C)cc(OCC(=O)Nc3ccccc3Cl)c2c1 | inactive | 1.75 | Non-toxic | inactive | inactive | inactive | 0.44 (≈ 0.157 µg/mL) | Non-toxic | Non-toxic | – |
| COc1ccc2nc(C)cc(OCC(=O)Nc3ccc(Cl)cc3)c2c1 | inactive | 1.73 | Non-toxic | inactive | inactive | inactive | 0.44 (≈ 0.157 µg/mL) | Non-toxic | Non-toxic | – |
| COc1ccc2c(c1)c(=O)ccn2CC(=O)Nc1ccccc1OC | – | – | – | – | – | – | > 31 | – | – | – |
| COc1ccc2nc(C)cc(OCC(=O)Nc3ccc([N+](=O)[O-])cc3)c2c1 | – | – | – | – | – | – | 6.79 (≈ 2.49 µg/mL) | – | – | – |
| COc1ccc(NC(=O)COc2cc(C)nc3ccc(OC)cc23)cc1 | inactive | – | Non-toxic | inactive | inactive | inactive | 0.44 (≈ 0.155 µg/mL) | Non-toxic | – | – |
